The record followed here is the RNAGym collection of RNA variant scans (doi:10.1126/science.aae0568).

B1: tRNA (parent)
chain: GUUCCGUUGGCGUAAUGGUAACGCGUCUCCCUCCUAAGGAGAAGACUGCGGGUUCGAGUCCCGUACGGAACG

Variants at the floor of the assay were thinned out.

The variants in this data set derive from B1. Kind of data set: yeast fitness relative to wild type (ratio to wild type); higher = fitter; tRNA-Arg(CCU), competitive growth, 37 C, YPD. In short, it runs like this:
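A pool of Saccharomyces cerevisiae strains, each with a tRNA-Arg(CCU) gene variant at the native genomic locus, was competed in YPD at 37°C for 24 hours across six parallel replicates. The variants had been chemically synthesised at a 3% per-site mutation rate over 69 sites, and gene amplicons before and after competition were read by 100-nucleotide paired-end sequencing. Darwinian fitness relative to wild type rested on changes in genotype frequencies. Genotypes required ≥ 100 starting reads, and estimates < 0.5 were set to 0.5.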
For GUUCCGUUGACGUAAUGGUAGCGCGUCUCACUCCUAAGGAGCAGACUGCGGGUUCGAGUCCCGUACGGAACG [G10A A21G C30A A42C], the yeast fitness is at most 0.5.

Turning to GUUCCGUUGACGUCAUGGUAACGCGUGUCCCUCCUAAGGAGAAGAGUGCGGGUUCGAGUCCCGUGCGGAACG [G10A A14C C27G C46G A65G], the yeast fitness is at most 0.5.

With GUUCCGUUGACGUAUUGGUACCGCCUCUCCCUCCUAAGGAGAAGACUGCGGGUUCAAGUCCCGUACGGAACG [G10A A15U A21C G25C G56A], the yeast fitness was at most 0.5.

For the variant GUUCCGUUGACGUUAUGGAAACCCGUCUACCUCCUAAGGAGAAGACUGCGGGUUCGAGUCCCGUAAGGAACG [G10A A14U U19A G23C C29A C66A], the yeast fitness was at most 0.5.

Regarding GUUCCGUUGACGUGAUGGUAACGCGUCUGCCUCCUAAGGAGAAGACUGCGGGUUCGAGUCCCGUACGGAACG [G10A A14G C29G], the yeast fitness is at most 0.5.

For GUUCCGUUGACGUACUGGUAACGCGUCUCCCUCCUAAGCAGAAGACUGCGGGUUCGAGUCCCGUACGGAACG [G10A A15C G39C], the yeast fitness is at most 0.5.

With GUUCCGUUGACGUAAUGGUACCGAGUCUCCCUCCUAAGGAGAAGACUGCGGGUUCGAGUCCCGUCCGCAACG [G10A A21C C24A A65C G68C], the yeast fitness is at most 0.5.

On to GUUCCGUUGACGUAUUGGUACCGCCUCUCCCUCCUAAGGAGAAGACUGCGGGUUCGAGUCCCGUACGGAACG [G10A A15U A21C G25C], for which the yeast fitness was 0.533.

In the case of GUUCCGUUUGCGUAAGGGUAACGCGUCUCCCUCCUAAGGAGAAGACUGCGGGUUCGAGUCCCGUACGGAACG [G9U U16G], the yeast fitness amounted to 0.612.

Regarding GUUCCGUUGACGUAAUGGUCACGCGUCUCCCUCCUAAGGAGAAGACUGCGGGUUCGCGUCCCGUACGGAACG [G10A A20C A57C], the yeast fitness was at most 0.5.

Turning to GUUCCGUUGACGUAAUGGUGACGCGUCUCCCUCCUAAGGCGCAGACUGCGGGUUCGAGUCCCGUACGGAACG [G10A A20G A40C A42C], the yeast fitness was at most 0.5.

As for GUUCCGUUGACGUUAUGGUAACGCGUCUCCAUCCGAAGGAGAAGAAUGCGGGUUCGAGUCCCGUUCGGAACG [G10A A14U C31A U35G C46A A65U], the yeast fitness was at most 0.5.

Turning to GUUCCGUUGACGUAGUGGUAACGCGUCUCCCUCCUAAGGAGAAGACUGCGGGUUCGAGUCCCGUUCGGAACG [G10A A15G A65U], the yeast fitness came out at 0.702.

On to GUUCCGUUGACGUGAUGGUAACGCGUCUCCCUCCUAAGGAGAAGAAUGCGGGUUCGGGUCCCGUACGGAACG [G10A A14G C46A A57G], for which the yeast fitness is at most 0.5.

For GUUCCGUUGACGUAGUGGUAACGCGUCUCCCUCCUAAGGAGCAGACUGCCGGUUCGAGUCCCGUACGGAACG [G10A A15G A42C G50C], the yeast fitness was at most 0.5.

As to GUUCCGUUGACGUAAUGGUUACGCGUCUCACUCCUAAGGAGAAGACUGCGGGUUCGAGUCCUGUACGGAACG [G10A A20U C30A C62U], the yeast fitness is at most 0.5.

In the case of GUUCCGUUGACGUAAUGGUAGUGCGUCUCCCUCCUAAGGAGAAGACUGCGGGUUUGAGUCCCGUACGGAACG [G10A A21G C22U C55U], the yeast fitness was at most 0.5.

In the case of GUUCCGUUGACGUAAUGGUACCGCGUCUCCCUCCUAAGGAGAAGACUGCGGGUUCGAGUCCCGUACGGAACG [G10A A21C], the yeast fitness was 0.693.

For the variant GUUCCGUUGACGUAAUGGUAGCGCGUCUCCCUCCUAAGGAGAAGACUGCGGGUUCGAGUCCCGUACGGAACG [G10A A21G], the yeast fitness was 0.878.

Regarding GUUCCGUUGACGUAAUGGUCACGCGUGUCCCUCCUAAGGGGAAGACUGCGGGUUCCAGUCCCGUACGGAACG [G10A A20C C27G A40G G56C], the yeast fitness was at most 0.5.

In the case of GUUCCGUUGACGUGAUGGUAACGCGUCUCCCUCCUAAGGAGAAGACUGCGGGUUCGAGUCCCGUACGGACCG [G10A A14G A70C], the yeast fitness stood at 0.535.

In the case of GUUCCGUUGACGUAAUGGUACCGCGUCUCCCUCCUAAGGAGAAGACUGCGGCUUCGAGUCCCGUACGGAACG [G10A A21C G52C], the yeast fitness is at most 0.5.

Regarding GUUCCGUUGACGUACUGGUAACGCGUCUCCCUCAUAAGGAGAAGACUGUGGGUUCGAGUCGCGUACGGAACG [G10A A15C C34A C49U C61G], the yeast fitness stood at 0.603.

In the case of GUUCCGUUGACGUAAUGGUAGCGCGUUUCCCUCCUAAGGUGAAGACUGCGGGUUCGAGUCCCGUACGGAACG [G10A A21G C27U A40U], the yeast fitness is at most 0.5.

GUUCCGUUGACGUAAUGGUGACGCGUCUUCCUCCUAAGGAGAAGACUGUGGGUUCAAGUCCCAUACGGAACG [G10A A20G C29U C49U G56A G63A]: the yeast fitness is at most 0.5.

GUUCCGUUGACGUCAUGGUAAUGCGUCUCCCUCCUAAGGAGAAGACUGCGGGUUCGAGUCCCGUACGGAACG [G10A A14C C22U]: the yeast fitness is at most 0.5.

Take GUUCCGUUGACGUAUUGGUAACGCGUCUCCCUCCUAAGGAGAAGACUGCGGGUUCGAGUCCCGUACGGAACG [G10A A15U]: the yeast fitness came out at 0.681.

Turning to GUUCCGUUGACGUACUGGUAACGCGUCUCCCUCCUAAGGAGAAGACUGCGGGUUCGAGUCCCGUACGGAACG [G10A A15C], the yeast fitness turned out to be 0.613.

As to GUUCCGUUGACGUAGUGGUAACGCGUCUCCCUCCUAAGGAGAAGACUGGGGGUUCGAGUCCCGUACGUAACG [G10A A15G C49G G68U], the yeast fitness was at most 0.5.

For GUUCCGUUGACGUUAUGGUAACGCGUCUCUCUCCUACGGAGAAGACUGCGGGAUCGAGUCCCGUACGGAACG [G10A A14U C30U A37C U53A], the yeast fitness is at most 0.5.

Consider GUUCCGUUGACGUAUUCGUAACGCGUCUCCCUCCUAAGGAGAAGUCUGGGGGUUCGAGUCCCGUACGGAUCG [G10A A15U G17C A45U C49G A70U], for which the yeast fitness was at most 0.5.

Consider GUUCCGUUGACGUAAUGGUUACGCGUCUCCCUCCUAAGGAGAAGUCUGCGGGUUUGAGUCCCGUACGGACCG [G10A A20U A45U C55U A70C], for which the yeast fitness was determined as 0.576.

As for GUUCCGUUGACGUAAUGGUACAGCCUCUCCCUCCUAAAGAGAAGACUGCGGGUUCGAGAUCCGUACGGAACG [G10A A21C C22A G25C G38A U59A C60U], the yeast fitness is at most 0.5.

For GUUCCGUUGACGUAAUGGUAGCGCGUCUCCCUCCUAAGGAGAAGACUGCGGGUUCGAGUCCCGUUCGGCACG [G10A A21G A65U A69C], the yeast fitness was found to be 0.777.

Turning to GUUCCGUUGACGUAAUGGUUACGCGUCUCCCUCCCAAGGAGAAGACUCCGGGUUCGAGUACCGUACGGAACG [G10A A20U U35C G48C C60A], the yeast fitness is at most 0.5.

For the variant GUUCCGUUGACGUAAUGGUAGCGCGUCUCCCUCCUAAGGAGAAGACUGCGGGUUCGAGUCCCGUCCGGAACG [G10A A21G A65C], the yeast fitness came to 0.545.

In the case of GUUCCGUUGACGUAUUGGUAACGCGUCUCCCUCCUAAGGAGAAGACUGCGGGUUCGAGUCCCGUACGGAGCG [G10A A15U A70G], the yeast fitness is at most 0.5.
